Measurements taken from ChEMBL document CHEMBL3351968, “Synthesis and analgesic activity of alkylated, reduced and constrained oligoheterocyclic peptidomimetic analogs of Leu-enkephalin” (Bioorg Med Chem Lett, 2014).
pKi: −log10 of the molar value. Square brackets hold non-standard residues; d marks the D form. Peptide text beside a SMILES is read from it. ξ: configuration not given here. NMeY = CN[C@@H](Cc1ccc(O)cc1)C(=O)O; NMeF = CN[C@@H](Cc1ccccc1)C(=O)O; ξP = O=C(O)C1CCCN1; Ava = NCCCCC(=O)O

Legend:
[1] = molecular target: Mu-type opioid receptor (Rattus norvegicus, UniProt P33535); assay: Displacement of [3H]DAMGO from mu opioid receptor in rat brain membrane by liquid scintillation counting analysis; assay type: cell membranes
Sequence of Mu-type opioid receptor (P33535 whole entry): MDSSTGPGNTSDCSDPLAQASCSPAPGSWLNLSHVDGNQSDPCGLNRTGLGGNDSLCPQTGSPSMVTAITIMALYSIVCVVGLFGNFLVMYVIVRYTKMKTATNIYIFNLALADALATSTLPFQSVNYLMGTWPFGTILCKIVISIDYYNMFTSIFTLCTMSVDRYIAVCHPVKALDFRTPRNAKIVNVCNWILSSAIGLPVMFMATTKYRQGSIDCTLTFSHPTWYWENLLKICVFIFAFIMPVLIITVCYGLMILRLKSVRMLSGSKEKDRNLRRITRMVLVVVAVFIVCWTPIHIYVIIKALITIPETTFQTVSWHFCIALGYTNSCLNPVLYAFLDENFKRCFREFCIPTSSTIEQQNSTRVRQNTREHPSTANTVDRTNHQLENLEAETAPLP
Summary of the method: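 Competitive radioligand binding at the mu (MOR) opioid receptor with [3H]-DAMGO as tracer; affinity expressed as Ki.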

[2] = molecular target: Kappa-type opioid receptor (Cavia porcellus, UniProt P41144); assay: Displacement of [3H]U69593 from kappa opioid receptor in guinea pig cortices membrane by liquid scintillation counting analysis; assay type: cell membranes
Sequence of Kappa-type opioid receptor (P41144 whole entry): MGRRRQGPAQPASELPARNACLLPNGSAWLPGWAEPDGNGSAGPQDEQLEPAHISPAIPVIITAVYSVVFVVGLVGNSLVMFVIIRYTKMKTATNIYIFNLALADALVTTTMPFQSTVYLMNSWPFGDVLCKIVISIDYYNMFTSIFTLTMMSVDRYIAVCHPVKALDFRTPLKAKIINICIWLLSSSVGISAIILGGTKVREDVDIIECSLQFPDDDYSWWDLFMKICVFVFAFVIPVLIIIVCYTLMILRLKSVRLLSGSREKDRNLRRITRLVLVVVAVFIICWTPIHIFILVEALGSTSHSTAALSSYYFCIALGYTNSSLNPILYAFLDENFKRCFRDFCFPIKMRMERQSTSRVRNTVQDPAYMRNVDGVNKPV
Summary of the method: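 Competitive radioligand binding at the kappa (KOR) opioid receptor with [3H]-U69,593 as tracer; affinity expressed as Ki.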

SMILES	pKi [1]	pKi [2]
CC(C)C[C@H]1CNC(=S)N1C[C@H](Cc1ccccc1)N(C)CCN(C)CCN1C[C@H](Cc2ccc(O)cc2)N(C)C1=S	5.15	5.47
CN[C@H](CNCC(=O)N(C)CCN(C)[C@H](CN[C@H](CN)CC(C)C)Cc1ccccc1)Cc1ccc(O)cc1	5.82	5.95
CC(C)C[C@H]1CNC(=O)C(=O)N1C[C@H](Cc1ccccc1)N(C)CCN(C)CCN1C[C@H](Cc2ccc(O)cc2)N(C)C(=O)C1=O	4.82	4.03
CC(C)C[C@H]1CNCCN1C[C@H](Cc1ccccc1)N(C)CCN(C)CCN1CCN(C)[C@@H](Cc2ccc(O)cc2)C1	5.58	5.51
CC(C)C[C@H]1CNC(=S)N1C[C@H](Cc1ccccc1)N(C)CCN1CCN(C[C@H](Cc2ccc(O)cc2)N(C)C)C1=S	6.13	5.64
CC(C)C[C@H]1CNC(=N)N1C[C@H](Cc1ccccc1)N(C)CCN1CCN(C[C@H](Cc2ccc(O)cc2)N(C)C)C1=N	5.97	4.95
CC(C)C[C@H]1CNCCN1C[C@H](Cc1ccccc1)N(C)CCN1CCN(C[C@H](Cc2ccc(O)cc2)N(C)C)CC1	5.94	5.46
CC(C)C[C@H]1CNC(=S)N1C[C@H](Cc1ccccc1)N(C)C[C@@H]1CCCN1C[C@H](Cc1ccc(O)cc1)N(C)C	6.37	5.48
CC(C)C[C@H]1CNC(=O)C(=O)N1C[C@H](Cc1ccccc1)N(C)C[C@@H]1CCCN1C[C@H](Cc1ccc(O)cc1)N(C)C	6.60	4.98
CC(C)C[C@@H](CN)NC[C@H](Cc1ccccc1)N(C)C[C@@H]1CCCN1C[C@H](Cc1ccc(O)cc1)N(C)C	7.22	5.89
CC(C)C[C@H]1CNC(=S)N1C[C@H](Cc1ccccc1)N(C)CCCCCN1C[C@H](Cc2ccc(O)cc2)NC1=S	4.96	5.02
CC(C)CC(CN)NCC(Cc1ccccc1)N(C)CCCCCNCC(N)Cc1ccc(O)cc1 (stereo not drawn)	5.75	5.79
CC(C)C[C@H](NC(=O)[C@H](Cc1ccccc1)N(C)C(=O)CCCCNC(=O)[C@@H](N)Cc1ccc(O)cc1)C(N)=O (H-Y[Ava][NMeF]L-NH2)	4.41	4.65
CN[C@@H](Cc1ccc(O)cc1)C(=O)N1CCCC1C(=O)N(C)[C@@H](Cc1ccccc1)C(=O)N[C@@H](CC(C)C)C(N)=O (stereo partly drawn) (H-[NMeY][ξP][NMeF]L-NH2)	5.67	5.69
